Laboratory results: PubChem BioAssay
Results filed as inconclusive are left out.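 How the source made its calls, unless noted: active means viability at or below 27.92% in each of two runs, the all-compound median minus 4 SD; inconclusive means no clear call, values can overlap the other calls; inactive means the rest.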

Tests used:
[1] = S. cerevisiae growth inhibition in permissive medium (OD615), pilot counter-assay for S. cerevisiae lifespan shortening project, permissive growth control (AID 705;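 active means growth inhibition above 25% in both replicates, a cutoff set 3 SD above the mean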); settings: OD615, 24 h, at 10 µM, active compounds read high
In short: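 assay system = Saccharomyces cerevisiae strain carrying genetically modified DeaD replicative-lifespan system | technique = absorbance (optical density) at 615 nm | buffer or medium = permissive raffinose/galactose medium | timing = cells pre-grown 4 h, then 24 h compound exposure, 30 °C humidified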

[2] = S. cerevisiae growth inhibition in restrictive medium, OD615, pilot screen, restrictive growth control, yeast lifespan reduction project (AID 706;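 active means growth inhibition above a set limit, 3 SD over mean compound inhibition, in both replicates, cut at about 43% in these data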;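 further: modified DeaD lifespan yeast strain shifted to restrictive glucose medium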); settings: OD615, 48 h, at 10 µM, active compounds read high
In short: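 System: modified S. cerevisiae. Buffer or medium: CSMM-D glucose medium. Incubation: 4 h pre-growth plus 48 h compound exposure, 30 °C. Detection: absorbance (optical density) measured at 615 nm.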

[3] = doxorubicin toxicity protection in MRP-1 cells – H69AR cells, CellTiter-Glo, duplicate, MRP-1 activator project, pilot screen (AID 807;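 active means viability increase at or above a cutoff of the median across tested compounds plus 3 SD, cut at about 8.5% in these data, passing the limit was not always enough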;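 further: compound pretreatment 18-22 h then 72 h combined with doxorubicin; 0% = doxorubicin alone and 100% = vehicle without doxorubicin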); settings: H69AR viability with doxorubicin, CellTiter-Glo luminescence; at 10 µM; active compounds read high
[4] = viability of HCT116 without oncogenic beta-catenin – human colon tumor cells, pilot screen (AID 823;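 active means cell viability at or below a set limit in both duplicate runs, the limit being the all-compound median minus 4 SD, cut at about 23% in these data, passing the limit was not always enough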;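 further: 0% = wells killed by 20 µM Hyamine and 100% = untreated DMSO cell wells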); settings: HCT116 beta-catenin knockout viability, CellTiter-Glo, 60 h; at 10 µM; active compounds read low
[5] = viability of PTEN-null HCT116 cells – cell-based, HCT116 clonal line, CellTiter-Glo, pilot screen (AID 824); settings: HCT116 PTEN-deleted viability, 60 h, at 10 µM, active compounds read low;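 further: 0% = 20 µM Hyamine control and 100% = vehicle cell control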
[6] = RAM pathway blockade in budding yeast – dse1pr::URA3 reporter, 5-FOA selection, pilot screen (AID 869;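 active means inhibition over a set limit, the all-compound mean plus 3 SD, in both replicate runs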;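 further: 0% = DMSO wells with no growth and 100% = 10 µM 1-NA-PP1 with full growth; RAM network block rescues cells from 5-FOA so hits raise OD615 growth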); settings: S. cerevisiae dse1pr::URA3 5-FOA growth, OD615, 2 d; at 10 µM; active compounds read high; strain carries analog-sensitive mutant Cbk1 kinase
[7] = RAM signaling pathway blockade in yeast – S. cerevisiae, Pdr1DBD-CYC8 efflux-inhibited sensitized strain, primary screen (AID 1298;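 active means RAM network inhibition above 8.4% in each of two replicates, 3 SD over the compound average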;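 further: 0% = DMSO untreated cells without growth and 100% = 10 µM 1-NA-PP1 full growth; higher means more yeast growth rescued from 5-FOA killing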); settings: S. cerevisiae cbk1-as DSE1-URA3 strain, 5-FOA growth OD615, 2 d; at 50 µM; active compounds read high

COC(=O)C1=C(C)Nc2nc(-c3ccccc3)nn2C1c1ccc(C)o1 (configuration not stated)
inactive: growth inhibition [1] -4.19% | growth inhibition [2] 12.3% | viability increase [3] -4.23% | viability [4] 78.3% | viability [5] 76.1% | inhibition [6] 2.19% | RAM network inhibition [7] 1.2%

O=C(O)C1CCCN1S(=O)(=O)c1cc(Cl)ccc1Cl (configuration not stated)
inactive: growth inhibition [1] -3.73% | growth inhibition [2] -6.05% | viability increase [3] 1.55% | viability [4] 92.5% | viability [5] 102% | inhibition [6] 0.535% | RAM network inhibition [7] 4.12%

CCCCn1c(CNC(=O)c2cccs2)nc2ccccc21
inactive: growth inhibition [1] -5.02% | growth inhibition [2] -5.51% | viability increase [3] -3.7% | viability [4] 101% | viability [5] 94.5% | inhibition [6] -0.215% | RAM network inhibition [7] -1.56%

O=C(CN1CCOc2ccccc21)NCc1ccc(F)cc1
inactive: growth inhibition [1] -29.5% | growth inhibition [2] 2.98% | viability increase [3] -5.89% | viability [4] 91.4% | viability [5] 85.8% | inhibition [6] 0.305% | RAM network inhibition [7] -0.84%

CCC(CC)C(=O)N1c2ccc(F)cc2CCC1C (configuration not stated)
inactive: growth inhibition [1] -16.6% | growth inhibition [2] -10.7% | viability increase [3] -0.23% | viability [4] 95.3% | viability [5] 93.9% | inhibition [6] 1.31% | RAM network inhibition [7] 1.96%

COc1ccccc1C1C(C(N)=O)=C(C)Nc2nc(-c3ccc(Cl)cc3)nn21 (configuration not stated)
inactive: growth inhibition [1] -5.66% | growth inhibition [2] 0.335% | viability increase [3] -1.26% | viability [4] 95% | viability [5] 92.4% | inhibition [6] -0.455% | RAM network inhibition [7] -1.72%

O=C1CC(c2ccccc2)C(C(=O)Nc2ccccc2F)N1 (configuration not stated)
inactive: growth inhibition [1] -17.2% | growth inhibition [2] 2% | viability increase [3] -0.74% | viability [4] 104% | viability [5] 99.3% | inhibition [6] 0.81% | RAM network inhibition [7] 4.18%

O=S(=O)(Nc1ccc(-c2nc3cccnc3s2)cc1)c1cccs1
inactive: growth inhibition [1] -4.44% | growth inhibition [2] -6.65% | viability increase [3] -1.73% | viability [4] 110% | viability [5] 95.6% | inhibition [6] 1.79% | RAM network inhibition [7] 3.74%

CN(C)c1ccc(NC(=O)c2cccc(N3C(=O)CCC3=O)c2)cc1
inactive: growth inhibition [1] 5.53% | growth inhibition [2] 4.7% | viability increase [3] 1.36% | viability [4] 106% | viability [5] 100% | inhibition [6] -0.005% | RAM network inhibition [7] 4.75%

CC(C)COC(=O)c1ccc(NC(=O)C2C3CCC(C3)C2C(=O)O)cc1 (configuration not stated)
inactive: growth inhibition [1] -7.04% | growth inhibition [2] -5.98% | viability increase [3] 0.09% | viability [4] 87.4% | viability [5] 90% | inhibition [6] 0.68% | RAM network inhibition [7] 0.37%

Cn1c(=O)oc2cc(S(=O)(=O)NC3CCCc4ccccc43)ccc21 (configuration not stated)
inactive: growth inhibition [1] -25.4% | growth inhibition [2] -11.4% | viability increase [3] -1.98% | viability [4] 92.4% | viability [5] 90.7% | inhibition [6] 3.1% | RAM network inhibition [7] 6.28%

CCOCCn1c(N(C)Cc2ccccc2)nc2c1c(=O)[nH]c(=O)n2C
inactive: growth inhibition [1] -10.9% | growth inhibition [2] -6.11% | viability increase [3] 0.04% | viability [4] 101% | viability [5] 95.6% | inhibition [6] 0.985% | RAM network inhibition [7] 5.77%

CC(C)Sc1nc2c(cnn2-c2ccc(F)cc2)c(=O)[nH]1
inactive: growth inhibition [1] -8.33% | growth inhibition [2] -1.79% | viability increase [3] -3.72% | viability [4] 90.7% | viability [5] 97.3% | inhibition [6] 0.795% | RAM network inhibition [7] 3.54%

CCOC(=O)C1=C(C)NC2=C(C(=O)CCC2)C1c1cc(OC)ccc1OC (configuration not stated)
inactive: growth inhibition [1] -10.6% | growth inhibition [2] -12.8% | viability increase [3] -1.47% | viability [4] 94.1% | viability [5] 96.3% | inhibition [6] 1.73% | RAM network inhibition [7] 7.52%

Cc1ccc(OCCn2c(C)c(/C=N/n3cnnc3)c3ccccc32)cc1
inactive: growth inhibition [1] 8.46% | growth inhibition [2] 22.9% | viability increase [3] -6.55% | viability [4] 81.5% | viability [5] 76% | inhibition [6] 0.8% | RAM network inhibition [7] 1.89%

O=C(NCc1ccccc1)c1ccc2c(c1)OCCO2
inactive: growth inhibition [1] 3.26% | growth inhibition [2] 5.53% | viability increase [3] -1.83% | viability [4] 101% | viability [5] 101% | inhibition [6] 1.48% | RAM network inhibition [7] 0.51%

O=C(Cn1c(=O)oc2cc(S(=O)(=O)N3CCc4ccccc43)ccc21)NC1CCCC1
inactive: growth inhibition [1] -3.26% | growth inhibition [2] 2.94% | viability increase [3] -1.06% | viability [4] 78.8% | viability [5] 73.9% | inhibition [6] 2.91% | RAM network inhibition [7] 0.88%

COc1ccc(NC(C)=O)cc1NC(=O)CSc1nnc(-c2ccncc2)n1C
inactive: growth inhibition [1] -5.57% | growth inhibition [2] -7.07% | viability increase [3] -1.99% | viability [4] 96.6% | viability [5] 106% | inhibition [6] 0.24% | RAM network inhibition [7] 0.2%

CC(=O)c1ccc(OCC(O)CN2CCCC(C)C2)cc1 (configuration not stated)
inactive: growth inhibition [1] 5.32% | growth inhibition [2] -4.29% | viability increase [3] -0.81% | viability [4] 99.3% | viability [5] 96.7% | inhibition [6] 1.98% | RAM network inhibition [7] 5.23%

COc1ccc(OC)c(NC(=O)COC(=O)c2ccc(S(=O)(=O)N3CCOCC3)cc2)c1
inactive: growth inhibition [1] -3.99% | growth inhibition [2] 1.01% | viability increase [3] -1.17% | viability [4] 94.5% | viability [5] 91.9% | inhibition [6] 2.73% | RAM network inhibition [7] 5.32%

Cc1ccc(C(=O)N2CCN(C3CCCCC3)CC2)s1
inactive: growth inhibition [1] -3.88% | growth inhibition [2] -0.76% | viability increase [3] -1.15% | viability [4] 102% | viability [5] 97.7% | inhibition [6] 1.48% | RAM network inhibition [7] 1.05%

COc1ccc(OC)c(NC(=O)Nc2ccccc2C)c1
inactive: growth inhibition [1] -3.12% | growth inhibition [2] -16.3% | viability increase [3] -3.16% | viability [4] 102% | viability [5] 95.9% | inhibition [6] 1.13% | RAM network inhibition [7] 1.79%

COc1ccc(-c2cc(C(=O)O)c3ccccc3n2)c(OC)c1
inactive: growth inhibition [1] -10.4% | growth inhibition [2] 0.26% | viability increase [3] -2.6% | viability [4] 82.2% | viability [5] 89.3% | inhibition [6] 1.47% | RAM network inhibition [7] 5.56%

O=C(c1ccccc1)N1CCN(C2CC(=O)N(CCc3ccccc3)C2=O)CC1 (configuration not stated)
inactive: growth inhibition [1] -3.21% | growth inhibition [2] 4.64% | viability increase [3] 1.3% | viability [4] 96.8% | viability [5] 100% | inhibition [6] 2.52% | RAM network inhibition [7] 4.98%

Cc1c2cnn(-c3ccccc3)c(=O)c2c(C)n1CCCC(=O)N1CCN(C)CC1
inactive: growth inhibition [1] -6.96% | growth inhibition [2] -7.72% | viability increase [3] -1.33% | viability [4] 104% | viability [5] 96.2% | inhibition [6] 1.86% | RAM network inhibition [7] 3.19%

COC(=O)NCC(c1cccnc1)N1CCN(c2ccccc2F)CC1 (configuration not stated)
inactive: growth inhibition [1] -5.28% | growth inhibition [2] -1.77% | viability increase [3] -0.18% | viability [4] 95.6% | viability [5] 102% | inhibition [6] 1.66% | RAM network inhibition [7] 1.57%

O=c1cc(CSc2nnc(-c3ccccc3)o2)c2ccccc2[nH]1
inactive: growth inhibition [1] -4.87% | growth inhibition [2] -3.43% | viability increase [3] 0.91% | viability [4] 99.2% | viability [5] 102% | inhibition [6] 2.32% | RAM network inhibition [7] 6.08%

CCc1nnc(NC(=O)CSc2nc3c(c(=O)n2CC)SC(C)C3)s1 (configuration not stated)
inactive: growth inhibition [1] 3.12% | growth inhibition [2] -4.29% | viability increase [3] -0.18% | viability [4] 99.2% | viability [5] 93.1% | inhibition [6] 3.99% | RAM network inhibition [7] 6.11%

CCN(CC)S(=O)(=O)c1ccc(C(=O)Nc2ccc(OCC(=O)N3CCOCC3)cc2)cc1
inactive: growth inhibition [1] -6% | growth inhibition [2] -11% | viability increase [3] 0.35% | viability [4] 86.6% | viability [5] 95.4% | inhibition [6] 0.185% | RAM network inhibition [7] 4.45%

CCn1cc(Br)c(C(=O)Nc2ccc(F)c(Cl)c2)n1
inactive: growth inhibition [1] 0.5% | growth inhibition [2] -5.7% | viability increase [3] -3.96% | viability [4] 84.1% | viability [5] 80.6% | inhibition [6] -0.565% | RAM network inhibition [7] -0.16%

Cc1ccc(C)c(C(=O)N(Cc2nc(-c3ccc(Cl)cc3)no2)C(C)C)c1
inactive: growth inhibition [1] -8.99% | growth inhibition [2] -16.6% | viability increase [3] -0.54% | viability [4] 56.5% | viability [5] 62.6% | inhibition [6] 1.21% | RAM network inhibition [7] 4.04%

CC(=O)N(CCCN(C)C)CCC(C)CCC=C(C)C (configuration not stated)
inactive: growth inhibition [1] -7.18% | growth inhibition [2] -5.88% | viability increase [3] -2.93% | viability [4] 94.1% | viability [5] 92.7% | inhibition [6] 0.41% | RAM network inhibition [7] 3.84%

COC(=O)c1ccc(NC(=O)CNC(=O)C2CCCCC2)cc1
inactive: growth inhibition [1] -0.115% | growth inhibition [2] -0.73% | viability increase [3] -0.57% | viability [4] 98.4% | viability [5] 88.1% | inhibition [6] 0.625% | RAM network inhibition [7] 1.94%

COC(=O)c1nnn(Cc2ccccc2)c1N
inactive: growth inhibition [1] -6.96% | growth inhibition [2] -7.86% | viability increase [3] -1.68% | viability [4] 103% | viability [5] 98.8% | inhibition [6] 0.585% | RAM network inhibition [7] 0.17%

CCOC(=O)c1ccc(N2CSC3=C(C#N)C(c4ccc(OC)cc4OC)CC(=O)N3C2)cc1 (configuration not stated)
inactive: growth inhibition [1] 6.21% | growth inhibition [2] 24.4% | viability increase [3] -4.16% | viability [4] 92.3% | viability [5] 93.2% | inhibition [6] 2.44% | RAM network inhibition [7] 1.72%

CCOc1ccc(C2c3c(oc4ccccc4c3=O)C(=O)N2CCCN2CCOCC2)cc1OCC (configuration not stated)
inactive: growth inhibition [1] -14% | growth inhibition [2] -31.3% | viability increase [3] -4.89% | viability [4] 102% | viability [5] 88.6% | inhibition [6] 0.48% | RAM network inhibition [7] 1.21%
